Experimental data reported in ChEMBL document CHEMBL1132631, “Comparison of four 64Cu-labeled somatostatin analogues in vitro and in a tumor-bearing rat model: evaluation of new derivatives for positron emission tomography imaging and targeted radiotherapy” (J Med Chem, 1999).

Assays:
[1] = organism: Rattus norvegicus; assay: The percent block of uptake of [64Cu]-TETA-Y3-TATE in somatostatin-rich tissues by a co-injection of compound; assay type: functional
How it was run: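 In CA20948 tumor-bearing Lewis rats, [⁶⁴Cu]TETA-Y3-TATE (5.4 μCi, 5 ng) was given i.v. by tail vein, either alone or co-injected with 150 μg of unlabeled competing peptide. All groups were killed at 1 h. Tissues were excised, weighed and γ-counted, with decay correction, to give %ID/g.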

[2] = organism: Rattus norvegicus; assay: The pancreatic uptake of [64Cu]-TETA-Y3-TATE in somatostatin-rich (ID/g) tissues by a co-injection of compound at 1 h

C[C@H](O)[C@H](NC(=O)[C@H]1CSSC[C@H](NC(=O)[C@H](N)Cc2ccccc2)C(=O)N[C@@H](Cc2ccc(O)cc2)C(=O)N[C@@H](Cc2c[nH]c3ccccc23)C(=O)N[C@@H](CCCCN)C(=O)N[C@H]([C@H](C)O)C(=O)N1)C(=O)O
Block [1]: > 90%
Uptake [2]: 0.15 %ID/g
